Measurements: paper PMC3381860 (Chemmedchem, 2011)
Where “and” joins values, the source holds several entries; their conditions need not be identical. Equal values may be shown once. Read-outs that look alike come from different tables or passages of the source.

Columns and labels:
[1] = tested on: P. falciparum HB3 (chloroquine-sensitive); assay: P. falciparum HB3 antiplasmodial activity; assay type: cell-based, Plasmodium falciparum; conditions: read-out: Antiplasmodial activity IC50 HB3
Vero = assay: Cytotoxicity against uninfected Vero cells; assay type: cell-based; conditions: for IC50: read-out: Cytotoxicity IC50 Vero, uninfected Vero cells
P. falciparum (3D7) [2] = assay: P. falciparum 3D7 proliferation; assay type: cell-based, Plasmodium falciparum
[3] = tested on: P. falciparum Dd2 (chloroquine-resistant); assay: P. falciparum Dd2 antiplasmodial activity; assay type: cell-based, Plasmodium falciparum; conditions: read-out: Antiplasmodial activity IC50 Dd2
J774 = assay: Cytotoxicity against uninfected J774 cells; assay type: cell-based; conditions: read-out: Cytotoxicity IC50 J774
heme crystallization = assay: Parasite-free colorimetric heme crystallization inhibition; assay type: biochemical; conditions: molar equivalents of compound to heme
[4] = Spectrophotometric titration of Fe; assay type: binding
Summary of the method: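 Heme (Fe(III)PPIX) titrated with test compound from 1:1 to 16:1 mol equiv compound:heme at 23 °C in 40 % DMSO, 20 mM HEPES, pH 7.4. Soret-band and Q-band absorbance recorded after each addition. Spectra corrected for dilution by subtracting a reference cell.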

HepG2 = assay: Cytotoxicity against uninfected HepG2 cells; assay type: cell-based; conditions: read-out: Cytotoxicity IC50 HepG2
[5] = tested on: P. falciparum HB3 (chloroquine-sensitive); conditions: read-out: Antiplasmodial activity IC50 HB3, ref Hawley et al. [30]; cited from earlier work
P. falciparum (3D7) [6] = conditions: read-out: Antiplasmodial activity IC50 3D7, ref Hawley et al. [30]; cited from earlier work
[7] = read-out: Antiplasmodial activity IC50 3D7, 3D7, chloroquine-sensitive
[8] = read-out: P. falciparum (3D7) IC50, 3D7 strain

18-acetylbromophycolide A [Compound 7]
IC50 [1]: 431 ± 25 nM
IC50 (Vero): 74000 nM
fold increase in activity for P. falciparum parasites over mammalian (Vero) cells (Vero; selectivity P. falciparum vs Vero): 300 fold
IC50 (P. falciparum (3D7) [2]; [7]): 241 ± 52 nM
IC50 (P. falciparum (3D7) [2]; [8]): 240 nM
IC50 [3]: 304 ± 8.4 nM
IC50 (J774): 24700 nM
Heme crystallization IC50 (heme crystallization): 2.0 mol equiv and 2.0 ± 0.15 mol equiv
decrease in Soret band (λ 402 nm) absorbance of Fe^IIIPPIX upon titration ([4]; 40 % DMSO, 20 mM HEPES, pH 7.4): 25%
IC50 (HepG2): 38500 nM

CCN(CC)Cc1cc(Nc2ccnc3cc(Cl)ccc23)ccc1O [AMQ, amodiaquine, reference compound]
IC50 [5]: 8.5 nM
Heme crystallization IC50 (heme crystallization): 1.2 ± 0.19 mol equiv
Heme crystallization IC50 (heme crystallization; listed as amodiaquine): 1.2 mol equiv
IC50 (P. falciparum (3D7) [6]): 7.8 nM

CC1=C2Cc3cc(ccc3O)C(=O)O[C@H](C(C)(C)Br)CC[C@](C)(O)[C@H](Br)CC[C@]2(C)[C@@H](Br)CC1 [Compound 1, bromophycolide A]
IC50 [1]: 493 ± 44 nM
IC50 (Vero): 34600 nM
IC50 (P. falciparum (3D7) [2]; [7]): 499 ± 51 nM
IC50 (P. falciparum (3D7) [2]; [8]): 500 nM
IC50 [3]: 377 ± 92 nM
IC50 (J774): 19000 nM
Heme crystallization IC50 (heme crystallization): 2.5 mol equiv and 2.5 ± 0.13 mol equiv
association constant log K of Fe^IIIPPIX–compound complex ([4]; 1:1 complexation model, 40 % DMSO, 20 mM HEPES, pH 7.4): 4.52 ± 0.18
decrease in Soret band (λ 402 nm) absorbance of Fe^IIIPPIX upon titration ([4]; 40 % DMSO, 20 mM HEPES, pH 7.4): 45%
binding concentration at half-maximum ([4]; spectrophotometric titration experiment): 25 µM
IC50 (HepG2): 21300 nM

CC1=C2Cc3cc(ccc3O)C(=O)O[C@H](C(C)(C)O)CC[C@](C)(O)[C@H](Br)CC[C@]2(C)[C@@H](Br)CC1 [Compound 2, bromophycolide C]
IC50 (P. falciparum (3D7) [2]; [8]): 56000 nM

C=C(C)[C@@H]1CC[C@](C)(O)[C@H](Br)CC[C@@]2(C)[C@H](Cc3cc(ccc3O)C(=O)O1)C(=C)CC[C@@H]2Br [Compound 4, bromophycolide E]
IC50 (P. falciparum (3D7) [2]; [8]): 820 nM

C=C(C)[C@@H]1CCC(C)(O)[C@H](Br)CC[C@@]2(C)C(=C(C)CC[C@@H]2Br)Cc2cc(ccc2O)C(=O)O1 (stereo partly shown) [Compound 5, bromophycolide M]
IC50 (P. falciparum (3D7) [2]; [8]): 550 nM

bromophycolide D [Compound 3]
IC50 (P. falciparum (3D7) [2]; [8]): 350 nM

debromophycolide A [Compound 6]
P. falciparum (3D7) IC50 (P. falciparum (3D7) [2]; 3D7 strain): completely inactive
IC50 (P. falciparum (3D7) [2]; [8]): > 100000 nM
